The record followed here is PubChem BioAssay.

The viability is a read-out of living cells in per cent, often relative to untreated cells. As usually defined, the inhibition is the change of the read-out against control, counted positive when it falls.

Assay [1] can be described thus: HUVEC growth inhibition – cell-based, human, primary screen (AID 575;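 active = viability at or below 30% in both replicate assays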;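 also: 100% = median of untreated cell wells with 0.1% DMSO on each plate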). To be noted: HUVEC proliferation, CellTiter-Glo luminescence, 72 h; at 10 µM; stronger effect = lower value. In a few lines: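 Timing: 72 h treatment at 37 °C; material: HUVEC primary cells; technique: CellTiter-Glo luminescence measuring cellular ATP; controls: vehicle and MePR control wells; measure: percent of median DMSO-control luminescence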
Background: ATP-based viability assays read luminescence as a measure of living cells.

The nature of assay [2]: H69AR cell proliferation blockers – human, duplicate replicates, primary screen (AID 580).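 Also: 100% = mean luminescence of untreated wells and 0% = no signal.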 The conditions noted are these: H69AR lung tumor cells viability, ATP luminescence, 72 h; at 10 µM; stronger effect = lower value.
Assay [3] in a line: MRP1 drug-resistance reversers in H69AR cells – cell-based, doxorubicin co-treatment, pilot screen (AID 601;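 active = viability loss from added drug above about 55%, and viability with drug at most 40%, in both replicates, limit read from the data, passing the limit was not always enough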). The conditions noted are these: CellTiter-Glo, 72 h, at 10 µM; for differential viability (reversal): stronger effect = higher value.
Assay [4] is described as follows: yeast transport mutant growth inhibition pilot in 384-well plates, post-Golgi transport modulator project (AID 636; in the data active = inhibition above about 31%). To be noted: absorbance 615 nm, about 18 h, stronger effect = higher value.
A short description of assay [5]: growth suppression of yeast trafficking mutant, preliminary HTS, modulators of trafficking downstream of Golgi apparatus project, 1536-format plate, OD 615 nm (AID 637; in the data active = inhibition above about 30%). To be noted: yeast transport mutant growth, absorbance 615 nm, 18 h; stronger effect = higher value.
[6] abbreviates: H69AR cells + 2 uM doxorubicin, measured here: viability with 2 uM doxorubicin, stronger effect = lower value.
Setting [7] is: H69AR cells, compound alone cytotoxicity.

Active and inactive are the calls of the source.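 The calls were made as follows, unless noted: active = viability at or under a set limit in both replicates, limit being median viability minus 3 SD (cut at about 48% in these data, passing the limit was not always enough); inconclusive = at or under the limit in just one replicate; inactive = at or above the limit in both replicates.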

With `O=C1CC(C(=O)Nc2ccccc2)C2(CCCC2)O1` (stereo not given), the viability in assay [1] is 98.4% (inactive); in assay [2] it was 93.9% (inactive); in assay [3] (setting [6]) it was 90.8%; in assay [3] (setting [7]), 93.9%. In addition, the differential viability (reversal) in assay [3] (H69AR cells + 2 uM doxorubicin) was 3.1% (inactive). In addition, the inhibition in assay [4] was -2.6% (inactive); in assay [5], -2.38% (inactive).

Consider `CCOC(=O)c1sc(NC(=O)CSc2nc3c(cc2C#N)CCC3)c(C#N)c1C`, for which the viability in assay [1] was 74.7% (inactive); in assay [2] it was 91.1% (inactive); in assay [3] (setting [6]), 99.5%; in assay [3] (setting [7]), 91.1%. In addition, in assay [3] (H69AR cells + 2 uM doxorubicin), the differential viability (reversal) was -8.41% (inactive). For the same molecule, the inhibition in assay [4] was -5% (inactive); in assay [5], -0.32% (inactive).

Regarding `O=c1c2ccc(-c3nnc4n3-c3ccccc3SC4)cc2nc2n1CCCCC2`, the viability in assay [1] was 94.9% (inactive); in assay [2], 94.4% (inactive); in assay [3] (setting [6]) it was 85.5%; in assay [3] (setting [7]), 94.4%. For the same molecule, in assay [3] (H69AR cells + 2 uM doxorubicin), the differential viability (reversal) was 8.88% (inactive). Moreover, the inhibition in assay [4] was -5.33% (inactive); in assay [5] it was 6.83% (inactive).

As for `CC(C)NC(=O)NC(=O)COc1cccc2c1OC(C)(C)C2`, the viability in assay [1] was 97.1% (inactive); in assay [2], 105% (inactive); in assay [3] (setting [6]), 87.9%; in assay [3] (setting [7]), 105%. For the same molecule, the differential viability (reversal) in assay [3] (H69AR cells + 2 uM doxorubicin) was 16.9% (inactive). The results for the inhibition in assay [4] and in assay [5] were -3.38% (inactive) and 0.79% (inactive), respectively.

Consider `CCOc1ccc2cc(C#N)c(SCC(=O)N3CCC(C)CC3)nc2c1`, for which the viability in assay [1] is 43.5% (inactive); in assay [2] it was 34.4% (active); in assay [3] (setting [6]), 33.9%; in assay [3] (setting [7]) it was 34.4%. Moreover, the differential viability (reversal) in assay [3] (H69AR cells + 2 uM doxorubicin) was 0.44% (inactive). The values for the inhibition in assay [4] and in assay [5] were -8.8% (inactive) and -1.11% (inactive), respectively.

For the molecule `CCc1nccn1S(=O)(=O)c1ccc2ccc(C)cc2c1`, the viability in assay [1] is 105% (inactive); in assay [2] it was 91.3% (inactive); in assay [3] (setting [6]) it was 93.5%; in assay [3] (setting [7]) it was 91.3%. In addition, the differential viability (reversal) in assay [3] (H69AR cells + 2 uM doxorubicin) was -2.18% (inactive). The inhibition was 2.24% (inactive) in assay [4] and -3.49% (inactive) in assay [5].

Turning to `CC1Cc2ccccc2N1C(=O)Cc1cccs1` (stereo not given), the viability was 84.8% (inactive) in assay [1], 108% (inactive) in assay [2], 92.3% in assay [3] (setting [6]) and 108% in assay [3] (setting [7]). The differential viability (reversal) in assay [3] (H69AR cells + 2 uM doxorubicin) is 16.1% (inactive). Moreover, the inhibition was -1.71% (inactive) in assay [4] and 2.06% (inactive) in assay [5].

For the molecule `CS(=O)(=O)N(CC(=O)N1CCCCCC1)c1ccccc1`, the viability in assay [1] is 95.2% (inactive); in assay [2], 98.2% (inactive); in assay [3] (setting [6]) it was 90%; in assay [3] (setting [7]), 98.2%. Besides, in assay [3] (H69AR cells + 2 uM doxorubicin), the differential viability (reversal) was 8.29% (inactive). Moreover, the inhibition in assay [4] was -5.79% (inactive); in assay [5] it was 1.9% (inactive).

Take `CC(=O)Nc1cccc(-c2nnc(-c3ccccc3)o2)c1`: the viability was 88.8% (inactive) in assay [1], 92.6% (inactive) in assay [2], 85.8% in assay [3] (setting [6]) and 92.6% in assay [3] (setting [7]). The differential viability (reversal) in assay [3] (H69AR cells + 2 uM doxorubicin) was 6.77% (inactive). Further, the results for the inhibition in assay [4] and in assay [5] were -5.58% (inactive) and -1.9% (inactive), respectively.

On to `COC(=O)CN(c1ccc2c(c1)OCO2)S(C)(=O)=O`, for which the viability was 102% (inactive) in assay [1], 110% (inactive) in assay [2], 97.9% in assay [3] (setting [6]) and 110% in assay [3] (setting [7]). Besides, in assay [3] (H69AR cells + 2 uM doxorubicin), the differential viability (reversal) was 12.5% (inactive). In addition, the results for the inhibition in assay [4] and in assay [5] were -2.63% (inactive) and 6.67% (inactive), respectively.

`CCOc1ncccc1C(=O)Nc1ccc2c(C)cc(=O)oc2c1`: the viability in assay [1] is 84.1% (inactive); in assay [2], 93.5% (inactive); in assay [3] (setting [6]) it was 92.4%; in assay [3] (setting [7]), 93.5%. Further, the differential viability (reversal) in assay [3] (H69AR cells + 2 uM doxorubicin) was 1.12% (inactive). Moreover, the inhibition was -3.77% (inactive) in assay [4] and 6.51% (inactive) in assay [5].

On to `O=C(C1CCN(S(=O)(=O)c2ccc(-n3cnnn3)cc2)CC1)N1CCN(c2ccccc2)CC1`, for which the viability in assay [1] was 103% (inactive); in assay [2] it was 94.5% (inactive); in assay [3] (setting [6]), 91.6%; in assay [3] (setting [7]) it was 94.5%. Further, the differential viability (reversal) in assay [3] (H69AR cells + 2 uM doxorubicin) was 2.88% (inactive). Also, the inhibition in assay [4] is -1.43% (inactive); in assay [5], 0.48% (inactive).

On to `Cc1cc(C)n(-c2nc(C)nc3c2cnn3-c2ccccc2)n1`, for which the viability in assay [1] was 87.4% (inactive); in assay [2], 87.3% (inactive); in assay [3] (setting [6]) it was 88.8%; in assay [3] (setting [7]) it was 87.3%. In assay [3] (H69AR cells + 2 uM doxorubicin), the differential viability (reversal) was -1.5% (inactive). In addition, the inhibition was -3.77% (inactive) in assay [4] and 6.19% (inactive) in assay [5].

Regarding `Cn1nc(-c2ccc(C(=O)N3CCN(c4ccccc4)CC3)cc2)c2ccccc2c1=O`, the viability is 71.2% (inactive) in assay [1], 92.4% (inactive) in assay [2], 88.9% in assay [3] (setting [6]) and 92.4% in assay [3] (setting [7]). The differential viability (reversal) in assay [3] (H69AR cells + 2 uM doxorubicin) is 3.5% (inactive). For the same molecule, the results for the inhibition in assay [4] and in assay [5] were 0.26% (inactive) and 27.3% (inactive), respectively.

As for `CN(c1ccccc1)S(=O)(=O)c1cc(C(=O)N2CCN(c3ccccn3)CC2)ccc1Cl`, the viability in assay [1] was 45.3% (inactive); in assay [2] it was 88.5% (inactive); in assay [3] (setting [6]) it was 78.4%; in assay [3] (setting [7]), 88.5%. The differential viability (reversal) in assay [3] (H69AR cells + 2 uM doxorubicin) was 10.1% (inactive). The results for the inhibition in assay [4] and in assay [5] were 0.39% (inactive) and 2.22% (inactive), respectively.

For the molecule `O=C(NC1CCCCC1)C(c1ccc(Cl)cc1)N(C(=O)c1cnccn1)c1ccc2c(c1)OCO2` (stereo not given), the viability in assay [1] is 80.4% (inactive); in assay [2] it was 80.2% (inactive); in assay [3] (setting [6]), 75.8%; in assay [3] (setting [7]), 80.2%. In assay [3] (H69AR cells + 2 uM doxorubicin), the differential viability (reversal) was 4.39% (inactive). In addition, the inhibition in assay [4] was -5.47% (inactive); in assay [5] it was -5.71% (inactive).

Turning to `COc1ccc(C)cc1-n1nnnc1SCC(=O)NC(=O)NCc1ccco1`, the viability is 90.9% (inactive) in assay [1], 87.3% (inactive) in assay [2], 78.1% in assay [3] (setting [6]) and 87.3% in assay [3] (setting [7]). For the same molecule, in assay [3] (H69AR cells + 2 uM doxorubicin), the differential viability (reversal) is 9.23% (inactive). For the same molecule, the values for the inhibition in assay [4] and in assay [5] were -1.69% (inactive) and 3.17% (inactive), respectively.

For `COc1ccccc1NS(=O)(=O)c1ccc(NC(=O)c2nc3ncccn3n2)cc1`, the viability was 94.7% (inactive) in assay [1], 96.3% (inactive) in assay [2], 85.1% in assay [3] (setting [6]) and 96.3% in assay [3] (setting [7]). Moreover, the differential viability (reversal) in assay [3] (H69AR cells + 2 uM doxorubicin) is 11.2% (inactive). Further, the inhibition in assay [4] was -1.17% (inactive); in assay [5], 7.3% (inactive).

In the case of `O=C(Nc1ccc(Cl)c(Cl)c1)Nc1cc(C(=O)N2CCOCC2)ccc1N1CCCCC1`, the viability in assay [1] is 105% (inactive); in assay [2], 95.9% (inactive); in assay [3] (setting [6]), 91.8%; in assay [3] (setting [7]), 95.9%. The differential viability (reversal) in assay [3] (H69AR cells + 2 uM doxorubicin) is 4.12% (inactive). The inhibition in assay [4] was -4.08% (inactive); in assay [5], -2.22% (inactive).

`O=C(CCC(=O)N1CCN(S(=O)(=O)c2ccccc2)CC1)c1cccs1`: the viability in assay [1] was 102% (inactive); in assay [2], 90.9% (inactive); in assay [3] (setting [6]) it was 86.5%; in assay [3] (setting [7]), 90.9%. For the same molecule, the differential viability (reversal) in assay [3] (H69AR cells + 2 uM doxorubicin) is 4.42% (inactive). Moreover, the inhibition in assay [4] was -5.32% (inactive); in assay [5], -3.33% (inactive).
